In ChEMBL document CHEMBL4004837, “Synthesis and Characterization of Urofuranoic Acids: In Vivo Metabolism of 2-(2-Carboxyethyl)-4-methyl-5-propylfuran-3-carboxylic Acid (CMPF) and Effects on in Vitro Insulin Secretion” (J Med Chem, 2017):

How the values were obtained:
[1] = (§1) Drug metabolism in CD1 mouse muscle assessed as loss of C2 carboxyl during fragmentation at 6 mg/kg, ip dosed once daily for 3 days followed by dosing of 1:1 mixtures of 2-(2-Carboxyethyl)-4-methyl-5-propyl-(3-13C-furan)-3-13Ccarboxylate and test compound on day 4 and 5 measured 1 hr post dose on day 5 by HPLC-MS analysis; type: ADME, organism-based, Muscle tissue; conditions: in vivo
How it was run: (§2)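 Mice received CMPF 6 mg/kg intraperitoneally for three days, then 1:1 labeled/unlabeled CMPF mixtures on days four and five. On day five they were euthanized 1 h post-dose, and plasma, adipose, muscle and liver were collected. Samples were analysed by HPLC-MS, with MS/MS of product ions. Metabolites were identified by the distinctive isotope patterns from the 1:1 label mixture.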

[2] = test system: Liver; experiment: as §1, with “liver” for “muscle”, “2-(2-(Carboxy-13C)ethyl)-4-methyl-5-propylfuran-3-carboxylic-2-13C Acid” for “2-(2-Carboxyethyl)-4-methyl-5-propyl-(3-13C-furan)-3-13Ccarboxylate”; type: ADME, organism-based; conditions: in vivo; how it was run: as §2
[3] = test system: Plasma; experiment: (§3) Drug metabolism in CD1 mouse plasma assessed as oxidative metabolites formation at 6 mg/kg, ip dosed once daily for 3 days followed by dosing of 1:1 mixtures of 2-(2-(Carboxy-13C)ethyl)-4-methyl-5-propylfuran-3-carboxylic-2-13C Acid and test compound on day 4 and 5 measured 1 hr post dose on day 5 by HPLC-MS analysis; type: ADME, organism-based; conditions: in vivo
How it was run: (§4)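 CMPF given 6 mg/kg i.p. once daily for three days. On days four and five, 1:1 mixtures of stable-isotope-labelled and unlabelled CMPF were dosed. Mice were killed 1 h after the day-five dose. Plasma, adipose, muscle and liver were collected and analysed by HPLC-MS (MS/MS for product ions). Metabolites were identified by their distinctive isotope patterns from the labelled/unlabelled mixture.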

[4] = test system: Plasma; experiment: (§5) Drug metabolism in CD1 mouse plasma assessed as glucuronide conjugate formation at 6 mg/kg, ip dosed once daily for 3 days followed by dosing of 1:1 mixtures of 2-(2-Carboxyethyl)-4-methyl-5-(1-propyl-1-13C)furan-3-carboxylic Acid and test compound on day 4 and 5 measured 1 hr post dose on day 5 by HPLC-MS analysis; type: ADME, organism-based; conditions: in vivo; how it was run: as §4
[5] = test system: Liver; experiment: as §5, with “liver” for “plasma”, “glycerol” for “glucuronide”; type: ADME, organism-based; conditions: in vivo; how it was run: as §2
[6] = Suppression of high glucose stimulated insulin secretion in mouse pancreatic islets at 200 uM treated for 24 hrs followed by glucose stimulation for 20 mins by HTRF assay relative to control; type: ADME, cell-based; conditions: pancreatic islet
How it was run: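 Mouse islet screening assay in high-glucose (20 mM) medium with compounds at 200 µM. Insulin secretion is expressed as fold change relative to vehicle. Mean of n = 4 experiments with SEM; significance by Student's t-test, p ≤ 0.05.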

[7] = Suppression of glucose stimulated insulin secretion in mouse pancreatic islet at 200 uM incubated for 24 hrs followed by glucose stimulation for 20 mins by HTRF assay relative to control
[8] = test system: Liver; experiment: as §3, with “liver” for “plasma”, “2-(2-Carboxyethyl)-4-methyl-5-(1-propyl-1-13C)furan-3-carboxylic” for “2-(2-(Carboxy-13C)ethyl)-4-methyl-5-propylfuran-3-carboxylic-2-13C”; type: ADME, organism-based; conditions: in vivo; how it was run: as §2
[9] = (§6) Drug metabolism in CD1 mouse adipose assessed as monoacylglycerol conjugate formation at 6 mg/kg, ip dosed once daily for 3 days followed by dosing of 1:1 mixtures of 2-(2-Carboxyethyl)-4-methyl-5-propyl-(3-13C-furan)-3-13Ccarboxylateand test compound on day 4 and 5 measured 1 hr post dose on day 5 by HPLC-MS analysis; type: ADME, organism-based, Adipose tissue; conditions: in vivo; how it was run: as §2
[10] = test system: Plasma; experiment: as §5, with “glycerol” for “glucuronide”; type: ADME, organism-based; conditions: in vivo; how it was run: as §4
[11] = Half life in mouse at 1 mg/kg, iv; type: ADME, organism-based; conditions: in vivo
How it was run: (§7)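 Mouse pharmacokinetics after single intravenous CMPF dosing at 1 or 3 mg/kg. Plasma exposure was followed over time to derive AUC, C0, terminal half-life, clearance and volume of distribution.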

[12] = as §5, with “muscle” for “plasma”, “monoacylglycerol” for “glucuronide”; type: ADME, organism-based, Muscle tissue; conditions: in vivo; how it was run: as §2
[13] = test system: Liver; experiment: as §1, with “liver” for “muscle”, “2-(2-Carboxyethyl)-4-methyl-5-(1-propyl-1-13C)furan-3-carboxylic Acid” for “2-(2-Carboxyethyl)-4-methyl-5-propyl-(3-13C-furan)-3-13Ccarboxylate”; type: ADME, organism-based; conditions: in vivo; how it was run: as §2
[14] = Effect on insulin content in glucose-stimulated mouse pancreatic islet at 200 uM incubated for 24 hrs followed by glucose stimulation for 20 mins by HTRF assay; type: ADME, cell-based
How it was run: (§8)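 Mouse islets treated with compounds at 200 µM. Insulin secretion was then measured under low- and high-glucose GSIS conditions and under KCl stimulation, and intracellular insulin content was measured. Mean of n = 4-5 experiments with SEM.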

[15] = as §5, with “muscle” for “plasma”, “glycerol” for “glucuronide”; type: ADME, organism-based, Muscle tissue; conditions: in vivo; how it was run: as §2
[16] = as §1, with “adipose” for “muscle”, “2-(2-(Carboxy-13C)ethyl)-4-methyl-5-propylfuran-3-carboxylic-2-13C Acid” for “2-(2-Carboxyethyl)-4-methyl-5-propyl-(3-13C-furan)-3-13Ccarboxylate”; type: ADME, organism-based, Adipose tissue; conditions: in vivo; how it was run: as §2
[17] = as §5, with “adipose” for “plasma”, “diacylglycerol” for “glucuronide”; type: ADME, organism-based, Adipose tissue; conditions: in vivo; how it was run: as §2
[18] = Half life in mouse at 3 mg/kg, iv; type: ADME, organism-based; conditions: in vivo; how it was run: as §7
[19] = Effect on insulin content in KCl-stimulated mouse pancreatic islet at 200 uM incubated for 24 hrs followed by KCl stimulation for 20 mins by HTRF assay; type: ADME, cell-based; how it was run: as §8
[20] = as §3, with “muscle” for “plasma”, “glycerol conjugate” for “oxidative metabolites”; type: ADME, organism-based, Muscle tissue; conditions: in vivo; how it was run: as §2
[21] = Initial plasma concentration in mouse at 3 mg/kg, iv; type: ADME, organism-based; how it was run: as §7
[22] = as §6, with “muscle” for “adipose”, “diacylglycerol” for “monoacylglycerol”; type: ADME, organism-based, Muscle tissue; conditions: in vivo; how it was run: as §2
[23] = AUC in mouse at 3 mg/kg, iv; type: ADME, organism-based; conditions: in vivo
[24] = target: CYP2D6 (Homo sapiens, UniProt P10635); experiment: Inhibition of human microsomal CYP2D6 at 10 uM after 3 mins by single quad LC/MS analysis; type: ADME; conditions: microsomes
[25] = as §1, with “2-(2-(Carboxy-13C)ethyl)-4-methyl-5-propylfuran-3-carboxylic-2-13C Acid” for “2-(2-Carboxyethyl)-4-methyl-5-propyl-(3-13C-furan)-3-13Ccarboxylate”; type: ADME, organism-based, Muscle tissue; conditions: in vivo; how it was run: as §2
[26] = as §1, with “adipose” for “muscle”, “2-(2-Carboxyethyl)-4-methyl-5-(1-propyl-1-13C)furan-3-carboxylic Acid” for “2-(2-Carboxyethyl)-4-methyl-5-propyl-(3-13C-furan)-3-13Ccarboxylate”; type: ADME, organism-based, Adipose tissue; conditions: in vivo; how it was run: as §2

Chain of CYP2D6 (P10635 whole entry): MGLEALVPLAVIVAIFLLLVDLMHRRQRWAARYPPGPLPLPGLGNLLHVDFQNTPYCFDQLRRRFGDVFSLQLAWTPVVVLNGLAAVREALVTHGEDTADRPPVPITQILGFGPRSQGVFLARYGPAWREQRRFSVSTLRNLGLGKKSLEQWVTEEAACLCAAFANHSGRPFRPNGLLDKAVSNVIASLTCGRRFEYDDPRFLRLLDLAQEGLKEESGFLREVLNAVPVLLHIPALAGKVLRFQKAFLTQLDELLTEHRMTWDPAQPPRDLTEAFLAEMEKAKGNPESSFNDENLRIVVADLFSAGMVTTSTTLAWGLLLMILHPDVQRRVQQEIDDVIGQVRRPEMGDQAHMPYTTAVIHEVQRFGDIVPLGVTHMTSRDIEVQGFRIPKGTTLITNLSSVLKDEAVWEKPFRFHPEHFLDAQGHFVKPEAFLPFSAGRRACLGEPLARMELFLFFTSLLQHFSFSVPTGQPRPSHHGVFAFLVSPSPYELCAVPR

Drug metabolism [1]: Metabolite_Detected | Drug metabolism [2]: Metabolite_Detected | Drug metabolism [3]: Metabolite_Notdetected | Drug metabolism [4]: Metabolite_Detected | Drug metabolism [5]: Metabolite_Notdetected | Drug metabolism [8]: Metabolite_Notdetected | Drug metabolism [9]: Metabolite_Notdetected | Drug metabolism [10]: Metabolite_Notdetected | half-life [11]: 4.5 h | Drug metabolism [12]: Metabolite_Notdetected | Drug metabolism [13]: Metabolite_Detected | Drug metabolism [15]: Metabolite_Notdetected | Drug metabolism [16]: Metabolite_Detected | Drug metabolism [17]: Metabolite_Notdetected | half-life [18]: 3.27 h | Drug metabolism [20]: Metabolite_Notdetected | C0 [21]: 130 µM | Drug metabolism [22]: Metabolite_Notdetected | AUC [23]: 210 µM·h | inhibition at 0.05 h, 10 µM [24]: 0% | Drug metabolism [25]: Metabolite_Detected | Drug metabolism [26]: Metabolite_Detected
Compound: CCCc1oc(CCC(=O)O)c(C(=O)O)c1C
Activity [6]: Toxic | Activity [7]: Toxic | Activity [14]: Non-Toxic | Activity [19]: Non-Toxic
